Measurements as given in ChEMBL document CHEMBL1268908, “Design, synthesis, radiolabeling, and in vivo evaluation of carbon-11 labeled N-[2-[4-(3-cyanopyridin-2-yl)piperazin-1-yl]ethyl]-3-methoxybenzamide, a potential positron emission tomography tracer for the dopamine D(4) receptors” (J Med Chem, 2010).

Legend:
Assay type in all cases: ADME, organism-based, Macaca mulatta
[1] = Biodistribution in rhesus monkey cingulate cortex at 150.3 MBq, iv after 0.25 mins; details: in vivo, 15 s
Outline: (§1)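 Male rhesus monkey under ketamine (10 mg/kg im) with head fixation. After a 20 min 68Ge-68Ga transmission scan, the [11C]-labelled tracer in saline (pH 7.4) was injected iv, at 2.9 TBq/μmol specific radioactivity at injection. A dynamic 3D PET scan followed over 90 min (6×0.5, 7×1, 20×2, 8×5 min frames). Regions were defined on T1-weighted 1.5 T MRI, and uptake is given as %ID/mL.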

[2] = Biodistribution in rhesus monkey cerebellum at 150.3 MBq, iv after 0.25 mins; details: in vivo, 15 s; outline: as §1
[3] = Biodistribution in rhesus monkey cerebellum at 150.3 MBq, iv after 0.75 mins; details: in vivo, 45 s; outline: as §1
Striatum [4] = assay: Biodistribution in rhesus monkey striatum at 150.3 MBq, iv after 1.25 mins; details: in vivo, 75 s
[5] = Biodistribution in rhesus monkey occipital lobe at 150.3 MBq, iv after 1.25 mins; details: in vivo, 75 s
Outline: (§2)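 Male rhesus monkey under ketamine 10 mg/kg im, head fixed; 20 min 68Ge-68Ga transmission scan, then 90 min dynamic 3D PET (6×0.5, 7×1, 20×2, 8×5 min frames) after iv [11C]-labelled tracer in saline, specific radioactivity about 2.9 TBq/μmol at injection. Regions defined on T1-weighted MRI; uptake expressed as % injected dose per mL.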

[6] = Biodistribution in rhesus monkey entorhinal cortex at 150.3 MBq, iv after 1.75 mins; details: in vivo, 105 s
Outline: (§3)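 Single male rhesus monkey anesthetized with ketamine 10 mg/kg im, head fixed. Attenuation correction by 20 min 68Ge-68Ga transmission scan. [11C]-tracer in saline (pH 7.4) given iv, specific radioactivity 2.9 TBq/μmol at injection. Dynamic 3D PET emission scan over 90 min in frames of 0.5 to 5 min. MRI T1 images used to define VOIs. Uptake expressed as […].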

Striatum [7] = assay: Biodistribution in rhesus monkey striatum at 150.3 MBq, iv after 1.75 mins; details: in vivo, 105 s
Hippocampus [8] = assay: Biodistribution in rhesus monkey hippocampus at 150.3 MBq, iv after 2.25 mins; details: in vivo, 135 s; outline: as §3
[9] = Biodistribution in rhesus monkey occipital lobe at 150.3 MBq, iv after 2.25 mins; details: in vivo, 135 s; outline: as §2
Hippocampus [10] = assay: Biodistribution in rhesus monkey hippocampus at 150.3 MBq, iv after 3.5 mins; details: in vivo; outline: as §2
Striatum [11] = assay: Biodistribution in rhesus monkey striatum at 150.3 MBq, iv after 3.5 mins; details: in vivo
[12] = Biodistribution in rhesus monkey entorhinal cortex at 150.3 MBq, iv after 4.5 mins; details: in vivo, 0.075 h; outline: as §3
Striatum [13] = assay: Biodistribution in rhesus monkey striatum at 150.3 MBq, iv after 4.5 mins; details: in vivo, 0.075 h
[14] = Biodistribution in rhesus monkey cerebellum at 150.3 MBq, iv after 4.5 mins; details: in vivo, 0.075 h; outline: as §1
Striatum [15] = assay: Biodistribution in rhesus monkey striatum at 150.3 MBq, iv after 6.5 mins; details: in vivo
Striatum [16] = assay: Biodistribution in rhesus monkey striatum at 150.3 MBq, iv after 7.5 mins; details: in vivo, 0.125 h
[17] = Biodistribution in rhesus monkey occipital lobe at 150.3 MBq, iv after 9.5 mins; details: in vivo
[18] = Biodistribution in rhesus monkey cingulate cortex at 150.3 MBq, iv after 11 mins; details: in vivo; outline: as §1
[19] = Biodistribution in rhesus monkey cingulate cortex at 150.3 MBq, iv after 19 mins; details: in vivo; outline: as §1
[20] = Biodistribution in rhesus monkey cerebellum at 150.3 MBq, iv after 21 mins; details: in vivo, 0.35 h; outline: as §1
Striatum [21] = assay: Biodistribution in rhesus monkey striatum at 150.3 MBq, iv after 23 mins; details: in vivo
[22] = Biodistribution in rhesus monkey entorhinal cortex at 150.3 MBq, iv after 25 mins; details: in vivo; outline: as §3
[23] = Biodistribution in rhesus monkey retina at 150.3 MBq, iv after 25 mins; details: in vivo
[24] = Biodistribution in rhesus monkey entorhinal cortex at 150.3 MBq, iv after 29 mins; details: in vivo; outline: as §3
[25] = Biodistribution in rhesus monkey entorhinal cortex at 150.3 MBq, iv after 33 mins; details: in vivo, 0.55 h; outline: as §3
[26] = Biodistribution in rhesus monkey retina at 150.3 MBq, iv after 33 mins; details: in vivo, 0.55 h
Striatum [27] = assay: Biodistribution in rhesus monkey striatum at 150.3 MBq, iv after 35 mins; details: in vivo
[28] = Biodistribution in rhesus monkey cerebellum at 150.3 MBq, iv after 35 mins; details: in vivo; outline: as §1
[29] = Biodistribution in rhesus monkey retina at 150.3 MBq, iv after 35 mins; details: in vivo
[30] = Biodistribution in rhesus monkey entorhinal cortex at 150.3 MBq, iv after 39 mins; details: in vivo, 0.65 h; outline: as §3
Striatum [31] = assay: Biodistribution in rhesus monkey striatum at 150.3 MBq, iv after 39 mins; details: in vivo, 0.65 h
[32] = Biodistribution in rhesus monkey occipital lobe at 150.3 MBq, iv after 43 mins; details: in vivo
Outline: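 A male rhesus monkey was anaesthetised with ketamine 10 mg/kg im and placed in a head fixation device. A 20 min 68Ge-68Ga transmission scan was run for attenuation correction. Radiotracer in saline (pH 7.4) was given iv, about 52 pmol (18 ng), at 2.9 TBq/μmol at injection. A dynamic 3D PET scan followed for 90 min. Regional VOIs were defined on a T1-weighted MRI, with uptake expressed as %ID/mL.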

Striatum [33] = assay: Biodistribution in rhesus monkey striatum at 150.3 MBq, iv after 45 mins; details: in vivo, 0.75 h
[34] = Biodistribution in rhesus monkey cingulate cortex at 150.3 MBq, iv after 47 mins; details: in vivo; outline: as §1
[35] = Biodistribution in rhesus monkey entorhinal cortex at 150.3 MBq, iv after 47 mins; details: in vivo; outline: as §3
[36] = Biodistribution in rhesus monkey cerebellum at 150.3 MBq, iv after 47 mins; details: in vivo; outline: as §1
[37] = Biodistribution in rhesus monkey retina at 150.3 MBq, iv after 47 mins; details: in vivo
[38] = Biodistribution in rhesus monkey retina at 150.3 MBq, iv after 57.5 mins; details: in vivo
[39] = Biodistribution in rhesus monkey entorhinal cortex at 150.3 MBq, iv after 62.5 mins; details: in vivo; outline: as §3
[40] = Biodistribution in rhesus monkey entorhinal cortex at 150.3 MBq, iv after 67.5 mins; details: in vivo, 1.125 h; outline: as §3
Striatum [41] = assay: Biodistribution in rhesus monkey striatum at 150.3 MBq, iv after 2.75 mins; details: in vivo, 165 s
[42] = Biodistribution in rhesus monkey cingulate cortex at 150.3 MBq, iv after 8.5 mins; details: in vivo; outline: as §3
[43] = Biodistribution in rhesus monkey retina at 150.3 MBq, iv after 52.5 mins; details: in vivo, 0.875 h
Striatum [44] = assay: Biodistribution in rhesus monkey striatum at 150.3 MBq, iv after 72.5 mins; details: in vivo
[45] = Biodistribution in rhesus monkey cerebellum at 150.3 MBq, iv after 72.5 mins; details: in vivo; outline: as §1

Structure (SMILES): [11CH3]Oc1cccc(C(=O)NCCN2CCN(c3ncccc3C#N)CC2)c1
- Drug uptake [1]: 46.02 kBq/ml
- Drug uptake [2]: 40.52 kBq/ml
- Drug uptake [3]: 56.67 kBq/ml
- Drug uptake (Striatum [4]): 60.2 kBq/ml
- Drug uptake [5]: 55.16 kBq/ml
- Drug uptake [6]: 39.28 kBq/ml
- Drug uptake (Striatum [7]): 56.85 kBq/ml
- Drug uptake (Hippocampus [8]): 50.51 kBq/ml
- Drug uptake [9]: 44.53 kBq/ml
- Drug uptake (Hippocampus [10]): 43.93 kBq/ml
- Drug uptake (Striatum [11]): 46.0188 kBq/ml
- Drug uptake [12]: 33.7 kBq/ml
- Drug uptake (Striatum [13]): 42.26 kBq/ml
- Drug uptake [14]: 34.76 kBq/ml
- Drug uptake (Striatum [15]): 36.37 kBq/ml
- Drug uptake (Striatum [16]): 34.7 kBq/ml
- Drug uptake [17]: 25.01 kBq/ml
- Drug uptake [18]: 25.93 kBq/ml
- Drug uptake [19]: 18.84 kBq/ml
- Drug uptake [20]: 16.76 kBq/ml
- Drug uptake (Striatum [21]): 18.52 kBq/ml
- Drug uptake [22]: 17.3 kBq/ml
- Drug uptake [23]: 56.02 kBq/ml
- Drug uptake [24]: 15.05 kBq/ml
- Drug uptake [25]: 16.29 kBq/ml
- Drug uptake [26]: 57.47 kBq/ml
- Drug uptake (Striatum [27]): 13.39 kBq/ml
- Drug uptake [28]: 11.95 kBq/ml
- Drug uptake [29]: 57.58 kBq/ml
- Drug uptake [30]: 13.49 kBq/ml
- Drug uptake (Striatum [31]): 11.52 kBq/ml
- Drug uptake [32]: 9.37 kBq/ml
- Drug uptake (Striatum [33]): 11.04 kBq/ml
- Drug uptake [34]: 10.29 kBq/ml
- Drug uptake [35]: 11.44 kBq/ml
- Drug uptake [36]: 10.15 kBq/ml
- Drug uptake [37]: 57.02 kBq/ml
- Drug uptake [38]: 55.05 kBq/ml
- Drug uptake [39]: 10.43 kBq/ml
- Drug uptake [40]: 7.481 kBq/ml
- Drug uptake (Striatum [41]): 50.12 kBq/ml
- Drug uptake [42]: 30.4104 kBq/ml
- Drug uptake [43]: 55.05 kBq/ml
- Drug uptake (Striatum [44]): 9.016 kBq/ml
- Drug uptake [45]: 8.18 kBq/ml
